Laboratory results: ChEMBL document CHEMBL1156682, “Synthesis and antioxidant activity evaluation of new hexahydropyrimido[5,4-c]quinoline-2,5-diones and 2-thioxohexahydropyrimido[5,4-c]quinoline-5-ones obtained by Biginelli reaction in two steps” (Eur J Med Chem, 2008)

How the values were obtained:
Type in all cases: functional
[1] = Antioxidant activity assessed as hydroxyl radical scavenging activity at 100 uM/L after 2 hrs
How it was run: (§1)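 Hydroxyl radical scavenging by benzoic acid hydroxylation, with OH· generated by Fenton reaction. Sample was mixed with phosphate buffer (pH 7.4, 0.1 mol), then H2O2 solution (10 mmol) was added, and the mixture was incubated at 37 °C for 2 h. Fluorescence of the hydroxylated benzoic acid was read at excitation 305 nm, emission 407 nm.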

[2] = tested on: Radical scavenging activity; test: Antioxidant activity assessed as DPPH radical scavenging activity at 100 uM/L after 2 hrs
How it was run: (§2)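 DPPH radical scavenging read as absorbance at 517 nm. %RSA = [(A_DPPH − A_S)/A_DPPH] × 100, where A_S is absorbance with compound added at a given level and A_DPPH is absorbance of DPPH solution alone. Mean of three independent samples per compound.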

[3] = tested on: Radical scavenging activity; test: Antioxidant activity assessed as DPPH radical scavenging activity at 250 uM/L after 2 hrs; how it was run: as §2
[4] = tested on: Radical scavenging activity; test: Antioxidant activity assessed as DPPH radical scavenging activity at 150 uM/L after 2 hrs; how it was run: as §2
[5] = tested on: Radical scavenging activity; test: Antioxidant activity assessed as DPPH radical scavenging activity at 50 uM/L after 2 hrs; how it was run: as §2
[6] = Antioxidant activity assessed as hydroxyl radical scavenging activity at 150 uM/L after 2 hrs; how it was run: as §1
[7] = tested on: Radical scavenging activity; test: Antioxidant activity assessed as DPPH radical scavenging activity at 200 uM/L after 2 hrs; how it was run: as §2
[8] = Antioxidant activity assessed as hydroxyl radical scavenging activity at 20 uM/L after 2 hrs; how it was run: as §1
[9] = Antioxidant activity assessed as hydroxyl radical scavenging activity at 50 uM/L after 2 hrs; how it was run: as §1
[10] = Antioxidant activity assessed as hydroxyl radical scavenging activity at 200 uM/L after 2 hrs; how it was run: as §1

| SMILES | Activity [1] [%] | Activity [2] [%] | Activity [3] [%] | Activity [4] [%] | Activity [5] [%] | Activity [6] [%] | Activity [7] [%] | Activity [8] [%] | Activity [9] [%] | Activity [10] [%] |
| --- | --- | --- | --- | --- | --- | --- | --- | --- | --- | --- |
| CCN1C(=O)NC2C(=C1C)C(=O)Nc1cccc(F)c12 (stereo not given) | 72.4 | 4.6 | 9.8 | 6 | 3 | 80.2 | 8.7 | 12.5 | 58.4 | 83.1 |
| CC1=C2C(=O)Nc3cccc(Cl)c3C2NC(=O)N1C (stereo not given) | 80.9 | 2.1 | 7.6 | 5 | 1.5 | 83.2 | 5.4 | 67.1 | 72.8 | 83.3 |
| CC1=C2C(=O)Nc3cccc(Cl)c3C2NC(=S)N1C (stereo not given) | 87.4 | 8.2 | 24.9 | 9.5 | 7.7 | 89.8 | 15.3 | 68 | 82.7 | 92.3 |
| CC1=C2C(=O)Nc3ccccc3C2NC(=S)N1C (stereo not given) | 77.2 | 8.2 | 26.2 | 14.1 | 4 | 82.3 | 17.9 | 56.3 | 69.4 | 88.2 |
| CC1=C2C(=O)Nc3cc(Cl)ccc3C2NC(=S)N1C (stereo not given) | 87.5 | 11.2 | 30.6 | 17.8 | 9.5 | 88.5 | 23.8 | 68.7 | 76.5 | 90.2 |
| CCN1C(=O)NC2C(=C1C)C(=O)Nc1c(Cl)cccc12 (stereo not given) | 80.6 | 2.3 | 11.8 | 4.3 | 1.9 | 84.4 | 8.1 | 63.8 | 74.1 | 86.7 |
| CC1=C2C(=O)Nc3cccc(F)c3C2NC(=S)N1C (stereo not given) | 80.2 | 8.6 | 25.4 | 12.4 | 3.3 | 81.5 | 17.4 | 70.6 | 78.8 | 83.3 |
| CCN1C(=O)NC2C(=C1C)C(=O)Nc1ccccc12 (stereo not given) | 81.1 | 4.8 | 10.5 | 6.7 | 3.4 | 86.5 | 9.1 | 58.1 | 70.9 | 89.1 |
| CC1=C2C(=O)Nc3ccccc3C2NC(=O)N1C (stereo not given) | 80.8 | 6.6 | 12 | 9.1 | 2.5 | 83.7 | 9.8 | 58.4 | 71.8 | 89.7 |
| CC1=C2C(=O)Nc3c(Cl)cccc3C2NC(=O)N1C (stereo not given) | 82.9 | 5.4 | 17.4 | 10.2 | 3.1 | 87.3 | 16.2 | 66 | 77.3 | 89.2 |
